Experimental data pooled from the literature.
Compare with care: the assays were run in different laboratories.
Medium: plasma

SMILES | test system | conditions | AUC(0-inf)
C[C@H]1Oc2cc(cnc2N)-c2c(nn(C)c2C#N)CN(C)C(=O)c2ccc(F)cc21 | male Sprague-Dawley rat | oral, 10 mg/kg, single dose | 3840 ng·h/mL
CC[C@@H]([C@H](C)O)n1ncn(-c2ccc(N3CCN(c4ccc(OC[C@@H]5CO[C@@](Cn6cncn6)(c6ccc(F)cc6F)C5)cc4)CC3)cc2)c1=O | Sprague-Dawley rat | oral, 40 mg/kg | 10200 ng·h/mL
CONC(=O)c1cccc2c1cc(C)n2-c1nc2c(c(NCc3ccccc3)n1)CCCN2 | male Sprague-Dawley rat | oral, 10 mg/kg, single dose | 38.9 ng·h/mL
Cn1c(=O)c2[nH]cnc2n(C)c1=O | male Sprague-Dawley rat | intravenous, 11.25 mg/kg | 32700 ng·h/mL
O=C1CCC(N2Cc3cc(C4CCN(Cc5ccccc5)CC4)ccc3C2=O)C(=O)N1 (stereo not shown) | male Sprague-Dawley rat | oral, 3 mg/kg | 349 ng·h/mL
C[C@H]1[C@@H](O)O[C@@H]2O[C@@]3(C)CC[C@H]4[C@H](C)CC[C@@H]1[C@@]24OO3 | male Sprague-Dawley rat | oral, 10 mg/kg | 271 ng·h/mL
C1=C/COCc2cc(ccc2OCCN2CCCC2)Nc2nccc(n2)-c2cccc(c2)COC/1 | male Sprague-Dawley rat | oral, 36 mg/kg | 3320 ng·h/mL
COc1nc(-c2cccc(-c3ccccc3)c2C)ccc1CNCCNC(=O)CCCCCCCCCCC(=O)N1CCN(CCNC(=O)c2cc3c(=O)n4cccc(C)c4nc3n(CCc3cccs3)c2=N)CC1 | male Sprague-Dawley rat | intravenous, 2 mg/kg | 1640 ng·h/mL
CNC(=O)c1cc(Oc2ccc(NC(=O)Nc3ccc(Cl)c(C(F)(F)F)c3)cc2)ccn1 | male Sprague-Dawley rat | oral, 100 mg/kg, single dose | 18400 ng·h/mL
CCOc1c([C@H](C)n2nc(C)c3c(N)ncnc32)cc(Cl)c(F)c1[C@@H]1CNC(=O)C1 | male Sprague-Dawley rat | oral, 2 mg/kg, single dose | 4610 ng·h/mL
Cc1nc(Nc2ncc(C(=O)Nc3c(C)cccc3Cl)s2)cc(N2CC[C@H](O)C2)n1 | male Sprague-Dawley rat | oral, 5 mg/kg, single dose | 2.71 µM·h
COc1ccc(N(Cc2csc(-c3ccccc3)n2)C(=O)CCCCCC(=O)NO)cc1 | female Sprague-Dawley rat | intravenous, 5 mg/kg | 30.7 ng·h/mL
COc1cc(-c2cc(C(C)=O)n3ccccc23)c(OC)cc1Cn1ccnc1 | male Sprague-Dawley rat | intravenous, 5 mg/kg | 4300 ng·h/mL
